Experiments:
[1] = Half life period in rat; format: ADME, organism-based; settings: in vivo
In short: (§1)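 Rats (three per compound) dosed iv and po; plasma concentration–time data analysed non-compartmentally for half-life and clearance; oral bioavailability calculated from dose-normalized iv and po AUC (area under plasma concentration–time curve).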

[2] = Oral bioavailability in rat; format: ADME, organism-based; settings: in vivo; in short: as §1
[3] = Plasma clearance in rat; format: ADME, organism-based; settings: read-out: Clp; in short: as §1
Integrin alpha-V/beta-3 [4] = biological target: T1, Integrin alpha-V/beta-3 (Homo sapiens, UniProt P05106+P06756); assay: Binding affinity for alphav/beta 3 vitronectin receptor in HEK cells; format: cell-based, HEK293
In short: (§2)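 Cell-based αvβ3 assay: HEK 293 cells transfected with human αvβ3; inhibition of adhesion to purified human vitronectin measured; IC50 values are means of two experiments, each in triplicate, run with an internal standard.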

Integrin alpha-V/beta-3 [5] = biological target: T1, Integrin alpha-V/beta-3; assay: Binding affinity for alphaV-beta3 vitronectin receptor; format: protein-complex assay
In short: (§3)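 Competitive radioligand binding to isolated human integrin, αvβ3 or αvβ5, with 3H-SK&F-107260 as the displaced ligand; Ki values are means of two to three separate experiments.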

Integrin alpha-V/beta-3 [6] = biological target: T1, Integrin alpha-V/beta-3; assay: Inhibition of HEK 293 cell adhesion to vitronectin by human alphaV-beta3 integrin; format: cell-based, HEK293; in short: as §2
Integrin alpha-V/beta-5 = Integrin alpha-V/beta-5 (Homo sapiens, UniProt P06756+P18084); assay: Binding affinity for alphaV-beta5 vitronectin receptor; format: protein-complex assay; in short: as §3
[7] = biological target: Integrin alpha-IIb/beta-3 (Homo sapiens, UniProt P05106+P08514); assay: Binding affinity for alphaIIb-beta3 vitronectin receptor; format: protein-complex assay
Homo sapiens = species on record: Homo sapiens; assay: Compound was tested for the inhibition of human vascular smooth muscle cell migration; format: functional

T1 sequence (P05106 27-788 limits assumed): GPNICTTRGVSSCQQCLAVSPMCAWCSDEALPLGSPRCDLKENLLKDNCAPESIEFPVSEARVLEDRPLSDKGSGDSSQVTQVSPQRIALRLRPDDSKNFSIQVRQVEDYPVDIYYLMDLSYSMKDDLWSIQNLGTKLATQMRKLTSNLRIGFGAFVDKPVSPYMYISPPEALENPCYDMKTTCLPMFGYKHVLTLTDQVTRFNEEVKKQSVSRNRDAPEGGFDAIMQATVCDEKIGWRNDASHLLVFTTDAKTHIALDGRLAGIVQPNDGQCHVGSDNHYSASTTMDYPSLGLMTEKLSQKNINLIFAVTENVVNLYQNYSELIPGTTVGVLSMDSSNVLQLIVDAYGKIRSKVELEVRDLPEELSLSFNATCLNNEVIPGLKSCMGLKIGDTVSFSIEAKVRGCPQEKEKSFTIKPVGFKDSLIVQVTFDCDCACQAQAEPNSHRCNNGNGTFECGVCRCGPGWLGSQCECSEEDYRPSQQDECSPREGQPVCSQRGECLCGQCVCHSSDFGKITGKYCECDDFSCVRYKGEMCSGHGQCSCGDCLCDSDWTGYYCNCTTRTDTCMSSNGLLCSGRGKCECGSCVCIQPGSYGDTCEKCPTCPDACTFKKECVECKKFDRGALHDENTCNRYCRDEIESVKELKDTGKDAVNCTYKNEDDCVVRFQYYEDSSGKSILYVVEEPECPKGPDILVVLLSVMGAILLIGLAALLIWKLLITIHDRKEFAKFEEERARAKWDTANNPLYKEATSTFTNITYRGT
T1 sequence (P06756 31-889 limits assumed): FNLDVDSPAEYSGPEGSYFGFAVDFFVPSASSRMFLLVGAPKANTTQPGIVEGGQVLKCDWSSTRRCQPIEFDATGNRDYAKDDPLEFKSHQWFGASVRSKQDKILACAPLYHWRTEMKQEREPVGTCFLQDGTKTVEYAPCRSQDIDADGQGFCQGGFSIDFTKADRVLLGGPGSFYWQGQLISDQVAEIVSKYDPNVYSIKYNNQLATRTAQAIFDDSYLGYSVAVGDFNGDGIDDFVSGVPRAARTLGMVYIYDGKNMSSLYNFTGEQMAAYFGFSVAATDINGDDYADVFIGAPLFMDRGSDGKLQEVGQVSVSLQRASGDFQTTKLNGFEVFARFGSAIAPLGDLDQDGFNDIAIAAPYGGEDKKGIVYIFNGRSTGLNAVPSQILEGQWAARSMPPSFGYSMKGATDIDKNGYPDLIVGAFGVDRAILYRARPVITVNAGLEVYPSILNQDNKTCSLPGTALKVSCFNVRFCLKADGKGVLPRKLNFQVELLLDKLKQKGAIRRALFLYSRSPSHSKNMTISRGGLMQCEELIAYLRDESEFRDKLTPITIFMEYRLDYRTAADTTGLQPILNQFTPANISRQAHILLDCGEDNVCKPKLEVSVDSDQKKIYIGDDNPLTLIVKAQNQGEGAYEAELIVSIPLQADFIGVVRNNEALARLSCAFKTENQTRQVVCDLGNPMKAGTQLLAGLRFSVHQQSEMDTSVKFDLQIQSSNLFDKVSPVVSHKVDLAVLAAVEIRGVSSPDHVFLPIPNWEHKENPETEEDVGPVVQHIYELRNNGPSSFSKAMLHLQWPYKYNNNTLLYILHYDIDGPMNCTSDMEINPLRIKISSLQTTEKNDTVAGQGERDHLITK
T1 sequence (P06756 891-1048 limits assumed): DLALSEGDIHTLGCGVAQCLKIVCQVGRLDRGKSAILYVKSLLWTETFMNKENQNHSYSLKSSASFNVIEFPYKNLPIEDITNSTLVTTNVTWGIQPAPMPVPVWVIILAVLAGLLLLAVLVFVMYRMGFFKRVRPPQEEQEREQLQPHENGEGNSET
Sequence of Integrin alpha-V/beta-5 (P06756 31-889 limits assumed): as the sequence (P06756 31-889 limits assumed) above
Sequence of Integrin alpha-V/beta-5 (P06756 891-1048 limits assumed): as the sequence (P06756 891-1048 limits assumed) above
Sequence of Integrin alpha-V/beta-5 (P18084 24-799 limits assumed): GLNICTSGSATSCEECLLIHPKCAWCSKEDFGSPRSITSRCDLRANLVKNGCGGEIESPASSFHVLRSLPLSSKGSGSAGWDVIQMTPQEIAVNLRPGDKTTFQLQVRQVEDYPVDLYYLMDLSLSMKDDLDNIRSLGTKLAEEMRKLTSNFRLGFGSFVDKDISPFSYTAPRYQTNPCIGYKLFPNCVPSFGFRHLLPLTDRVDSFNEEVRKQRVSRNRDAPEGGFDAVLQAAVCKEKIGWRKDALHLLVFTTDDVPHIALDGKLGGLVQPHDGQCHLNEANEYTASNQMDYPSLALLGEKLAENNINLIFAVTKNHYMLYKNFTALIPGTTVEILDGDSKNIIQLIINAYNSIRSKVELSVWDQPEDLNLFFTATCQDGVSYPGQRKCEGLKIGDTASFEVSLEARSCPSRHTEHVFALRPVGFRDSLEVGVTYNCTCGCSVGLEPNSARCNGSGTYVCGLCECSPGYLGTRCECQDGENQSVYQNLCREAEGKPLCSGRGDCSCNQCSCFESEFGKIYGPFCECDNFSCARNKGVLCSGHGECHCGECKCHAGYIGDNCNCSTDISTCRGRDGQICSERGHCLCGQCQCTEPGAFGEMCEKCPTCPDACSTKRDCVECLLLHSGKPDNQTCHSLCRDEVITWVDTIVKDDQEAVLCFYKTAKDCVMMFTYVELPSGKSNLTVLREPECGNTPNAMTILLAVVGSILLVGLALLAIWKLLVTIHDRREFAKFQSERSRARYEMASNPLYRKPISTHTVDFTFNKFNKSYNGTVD
Sequence of Integrin alpha-IIb/beta-3 (P05106 27-788 limits assumed): as the sequence (P05106 27-788 limits assumed) above
Sequence of Integrin alpha-IIb/beta-3 (P08514 32-887 limits assumed): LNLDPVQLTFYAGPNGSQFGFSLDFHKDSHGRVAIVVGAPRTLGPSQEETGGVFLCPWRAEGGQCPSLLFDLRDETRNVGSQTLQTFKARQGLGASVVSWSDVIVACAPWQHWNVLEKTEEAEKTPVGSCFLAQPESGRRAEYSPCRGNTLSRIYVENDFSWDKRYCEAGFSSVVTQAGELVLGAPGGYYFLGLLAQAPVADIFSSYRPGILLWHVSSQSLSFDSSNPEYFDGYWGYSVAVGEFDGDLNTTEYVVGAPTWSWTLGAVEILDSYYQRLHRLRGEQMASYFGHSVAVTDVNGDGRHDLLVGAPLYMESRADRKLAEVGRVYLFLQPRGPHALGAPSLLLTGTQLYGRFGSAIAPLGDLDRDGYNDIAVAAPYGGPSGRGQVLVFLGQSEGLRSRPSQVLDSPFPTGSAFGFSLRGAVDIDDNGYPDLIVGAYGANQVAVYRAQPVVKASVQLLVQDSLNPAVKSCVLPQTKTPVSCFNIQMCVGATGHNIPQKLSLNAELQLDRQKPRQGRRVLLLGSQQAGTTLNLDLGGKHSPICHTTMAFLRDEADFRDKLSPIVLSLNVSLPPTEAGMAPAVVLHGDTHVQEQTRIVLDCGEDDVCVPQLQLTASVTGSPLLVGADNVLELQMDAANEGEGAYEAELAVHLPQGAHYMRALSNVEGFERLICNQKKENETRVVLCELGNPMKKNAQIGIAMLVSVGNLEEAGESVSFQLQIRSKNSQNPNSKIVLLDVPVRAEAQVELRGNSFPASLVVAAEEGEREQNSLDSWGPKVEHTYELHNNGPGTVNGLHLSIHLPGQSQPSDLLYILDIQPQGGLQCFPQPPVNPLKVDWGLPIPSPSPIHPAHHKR
Sequence of Integrin alpha-IIb/beta-3 (P08514 891-1039 limits assumed): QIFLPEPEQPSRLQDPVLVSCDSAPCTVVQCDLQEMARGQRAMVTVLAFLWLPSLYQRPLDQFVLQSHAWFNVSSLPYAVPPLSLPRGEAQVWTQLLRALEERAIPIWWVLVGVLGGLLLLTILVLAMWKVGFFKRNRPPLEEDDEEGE

SMILES: O=C(O)C[C@H](Cc1ccc(OCCCNc2ccccn2)cc1)c1ccccc1
- half-life [1]: 2.4 h
- bioavailability [2]: 100%
- clearance [3]: 0.432 L/h/kg
- IC50 (Integrin alpha-V/beta-3 [4]): 0.47 µM
- Ki (Integrin alpha-V/beta-3 [5]): 0.012 µM

SMILES: O=C(O)CC(Cc1ccc(OCCCNc2ccccn2)cc1)c1ccccc1 (centres undefined)
- IC50 (Integrin alpha-V/beta-3 [6]): 0.5 µM
- Ki (Integrin alpha-V/beta-3 [5]): 0.032 µM
- Ki (Integrin alpha-V/beta-5): 0.006 µM
- Ki [7]: > 10 µM

SMILES: O=C(O)C[C@@H]1Cc2ccc(OCCCNc3ccccn3)cc2Cc2ccccc21
- Ki (Integrin alpha-V/beta-5): 0.0026 µM

SMILES: O=C(O)C[C@H](Cc1ccc(OCCc2ccc3c(n2)NCCC3)cc1)c1ccccc1
- half-life [1]: 1.58 h
- bioavailability [2]: 100%
- clearance [3]: 0.36 L/h/kg
- IC50 (Homo sapiens): 0.026 µM
- IC50 (Integrin alpha-V/beta-3 [4]): 0.03 µM
- Ki (Integrin alpha-V/beta-3 [5]): 0.0025 µM
- Ki (Integrin alpha-V/beta-5): 0.0025 µM
- Ki [7]: 36 µM

SMILES: O=C(O)C[C@@H](Cc1ccc(OCCCNc2ccccn2)cc1)c1ccccc1
- Ki (Integrin alpha-V/beta-3 [5]): 0.17 µM

SMILES: CNc1cccc(CCOc2ccc(C[C@@H](CC(=O)O)c3ccccc3)cc2)n1
- half-life [1]: 5.17 h
- bioavailability [2]: 100%
- clearance [3]: 0.294 L/h/kg
- IC50 (Integrin alpha-V/beta-3 [4]): 0.33 µM
- Ki (Integrin alpha-V/beta-3 [5]): 0.007 µM

Source: ChEMBL document CHEMBL1136710, “Phenylbutyrates as potent, orally bioavailable vitronectin receptor (integrin alphavbeta3) antagonists” (Bioorg Med Chem Lett, 2003)
